Screening data deposited in PubChem by Johns Hopkins Ion Channel Center.
RGS4 inh: inhibitors of human RGS4; hit rate 0.45% among 310,000; HEK293 M3R/RGS4 inducible, Fluo-4 calcium flux; active compounds read high; triggered by carbachol at its EC20; P49798; B-score at 10 µM;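 active = B-score, a plate-corrected calcium signal, over three deviations above library mean, with baseline fluorescence within five deviations of library mean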;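 note: RGS4 expression induced by doxycycline in cells with stable M3 receptor; B-score is computed from the integrated fluorescence ratio over baseline after carbachol; higher B-score means a larger calcium signal and so more RGS4 inhibition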
RGS4 act: RGS4 potentiation or activation | HEK293 M3R/inducible RGS4, carbachol calcium flux Fluo4; active compounds read low | B-score at 10 µM | hit rate 0.92% among 310,000 | AID 463111;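 active = B-score of the integrated calcium signal more than 4 SD below the library mean, with starting fluorescence not abnormally high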;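 note: negative B-score means reduced calcium response which marks RGS4 activation or potentiation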
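Assay system: HEK293 FlpIn-TREx cells, stable M3R, doxycycline-inducible RGS4 / Probe or stimulus: carbachol, ECmax concentration / Times: overnight RGS4 induction, 30 min dye load 37 °C, 20 min compound RT / Signal: kinetic calcium fluorescence imaging with Fluo4-AM dye, 2 µM / Measure: Agonist-evoked peak-minus-minimum fluorescence over baseline, integrated ratio, B score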
Kir21 block: blocks the mouse Kir2.1 inward-rectifier potassium channel. P35561. B-score at 10 µM. hit rate 0.85% among 310,000. HEK293-Kir2.1, FluxOR thallium flux fluorescence; active compounds read low. AID 1672;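 active = fluorescence ratio B-score at or below minus 3 SD of library scores, with starting-brightness B-score within 2 SD, cut at about -4.2 in these data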;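 note: channel flux triggered by added potassium and thallium sulfate stimulus; B-score of peak minus minimum fluorescence over baseline after thallium stimulus; more negative B-score means stronger Kir2.1 block with less thallium influx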
Target sequence (P35561 whole entry, looked up): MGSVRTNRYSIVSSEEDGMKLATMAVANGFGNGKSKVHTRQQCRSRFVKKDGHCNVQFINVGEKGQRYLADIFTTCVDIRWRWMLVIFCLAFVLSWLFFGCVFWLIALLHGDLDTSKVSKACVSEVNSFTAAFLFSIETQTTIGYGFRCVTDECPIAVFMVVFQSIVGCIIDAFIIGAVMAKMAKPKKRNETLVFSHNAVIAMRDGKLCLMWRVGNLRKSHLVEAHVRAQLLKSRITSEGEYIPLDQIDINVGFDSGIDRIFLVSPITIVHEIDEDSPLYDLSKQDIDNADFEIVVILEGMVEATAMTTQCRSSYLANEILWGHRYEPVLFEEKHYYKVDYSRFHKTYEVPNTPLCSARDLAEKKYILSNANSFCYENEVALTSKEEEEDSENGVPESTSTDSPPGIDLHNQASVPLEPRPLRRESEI
MrgX1 antag: blocks BAM8-22 activation of human MrgX1 receptor. Q96LB2. MRGX1-HEK293 calcium flux, Fluo-4, BAM8-22 antagonism; active compounds read low. B-score at 10 µM. hit rate 1.3% among 310,000;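 active = calcium-response B-score plate-corrected more than 3 library SD below zero, starting fluorescence within 5 deviations, no agonist response on first addition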;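 note: peak minus trough fluorescence over baseline after final BAM8-22 challenge near maximal dose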
Target sequence (Q96LB2 whole entry, looked up): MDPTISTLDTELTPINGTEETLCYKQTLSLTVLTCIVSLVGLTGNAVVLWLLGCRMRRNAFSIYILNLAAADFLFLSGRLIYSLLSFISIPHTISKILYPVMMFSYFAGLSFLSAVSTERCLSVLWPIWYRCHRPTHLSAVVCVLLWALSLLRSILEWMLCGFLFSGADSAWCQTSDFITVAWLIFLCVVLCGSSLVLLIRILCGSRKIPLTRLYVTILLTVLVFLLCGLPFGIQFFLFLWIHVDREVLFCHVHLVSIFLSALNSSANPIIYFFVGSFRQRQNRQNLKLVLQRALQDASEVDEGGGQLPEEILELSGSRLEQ
MrgX1 PAM: human MrgX1 positive allosteric modulation, primary screen; Q96LB2; MrgX1-HEK293, Fluo-4 calcium flux, FDSS; active compounds read high; B-score at 10 µM; hit rate 0.63% among 310,000;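 active = plate-corrected calcium response at least 3 library SD above typical, normal starting fluorescence, not activating the receptor alone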;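 note: compound read alongside a low EC10 to EC30 dose of BAM8-22 agonist; peak minus trough fluorescence over baseline measured at the second addition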
MrgX1 ag: human MrgX1 receptor agonism, primary screen; Q96LB2; MrgX1-HEK293 cells, Fluo-4 calcium fluorescence, agonist mode; active compounds read high; B-score at 10 µM; hit rate 0.44% among 310,000; AID 588627;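 active = calcium response B-score plate-corrected fluorescence ratio at least 3 library SD, with starting fluorescence B-score inside 5 SD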
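Material: MrgX1-expressing HEK293 cells; input: 15,000 cells per well; doses: test compound given as first of three sequential additions; schedule: overnight plating before 1 h dye loading; technique: Fluo-4 NW calcium-flux fluorescence, kinetic read; evaluation: baseline-normalised fluorescence change ratio, B-scored; control set: plate-wise positive and negative controls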
MrgX1 allo conf: reconfirmed allosteric activator of human MrgX1 receptor; shares compounds with MrgX1 PAM; activation (ratio percentage), % at 10 µM; AID 602413; hit rate 13% among 1,200; MrgX1-HEK293, Fluo-4 calcium fluorescence, FDSS;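 active = ratio at least 3 SD above the weak peptide control, stable starting fluorescence, no direct agonism earlier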;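 note: compound followed by low BAM8-22 agonist challenge near EC20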
HEK293 Ca flux: activity in parental HEK293 cells lacking MrgX1; shares compounds with MrgX1 antag; Fluo-4 calcium fluorescence, FDSS; fluorescence ratio F(max-min)/F0 at 10 µM; hit rate 2% among 4,000; AID 624111;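 active = duplicate-averaged calcium fluorescence ratio at least three times the standard deviation of buffer wells, a nonspecific response in parental cells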
HEK293 Ca counter: counter-screen for MrgX1 allosteric activators: effect in parental HEK293 cells | shares compounds with MrgX1 antag | parental HEK293 calcium flux, Fluo-4 fluorescence ratio; active compounds read high | fluorescence ratio F(max-min)/F0 at 10 µM | hit rate 0.4% among 4,000;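 active = calcium fluorescence ratio, averaged over duplicates, at least 3 SD of the buffer-well ratio, meaning a nonspecific response in receptor-free cells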;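 note: untransfected parental HEK293 lacking MrgX1 used as counterscreen for MrgX1 allosteric activators; fluorescence change taken during the second addition on a kinetic imager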
HEK293 Ca cntr2: activity in parental HEK293 cells lacking MrgX1 receptor | shares compounds with MrgX1 antag | Fluo-4 calcium fluorescence (FDSS); active compounds read high | fluorescence ratio F(max-min)/F0 at 10 µM | hit rate 8.7% among 4,000 | AID 624115;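 active = calcium fluorescence ratio at least three times the spread of buffer wells, meaning a non-specific response in parental cells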
Starred values were filed as active, the others as inactive. Hits are enriched below; roughly 4.1% of the tested compounds scored in any of these assays.

`CC(=O)N1c2ccc(S(=O)(=O)N(C)Cc3ccccc3)cc2CC1C` (centres undefined) gave RGS4 inh inactive, RGS4 act inactive, Kir21 block -0.01, MrgX1 antag inactive, MrgX1 PAM 7.2*, MrgX1 ag inactive, MrgX1 allo conf inactive, HEK293 Ca flux inactive, HEK293 Ca counter inactive and HEK293 Ca cntr2 inactive.
For Cc1nc(-c2ccc(S(=O)(=O)N3CCCN(CCc4ccccc4)CC3)s2)cs1 the results were RGS4 inh inactive, RGS4 act inactive, Kir21 block -0.72, MrgX1 antag inactive, MrgX1 PAM inactive and MrgX1 ag inactive.
`Cn1nc(C(F)(F)F)c(-c2ccc(Br)cc2)c1NC(=O)c1ccco1` gave RGS4 inh inactive, RGS4 act inactive, Kir21 block -1.4, MrgX1 antag inactive, MrgX1 PAM 20*, MrgX1 ag inactive, MrgX1 allo conf inactive, HEK293 Ca flux inactive, HEK293 Ca counter inactive and HEK293 Ca cntr2 inactive.
O=C(C1CCC(=O)N(C2CC2)C1)N1CCC(Oc2ccccc2F)CC1 (centres undefined) was read as RGS4 inh inactive, RGS4 act inactive, Kir21 block -0.35, MrgX1 antag inactive, MrgX1 PAM inactive and MrgX1 ag inactive.
`Cc1ccc(-n2nc(-c3ccco3)cc2C(=O)O)cc1` gave RGS4 inh inactive, RGS4 act inactive, Kir21 block 2, MrgX1 antag inactive, MrgX1 PAM 25*, MrgX1 ag inactive, MrgX1 allo conf 5.6%*, HEK293 Ca flux inactive, HEK293 Ca counter inactive and HEK293 Ca cntr2 inactive.
O=C(Nc1ccccc1N1CCOCC1)c1cccc(NS(=O)(=O)c2ccc(F)c(F)c2)c1 was read as RGS4 inh inactive, RGS4 act inactive, Kir21 block -1.2, MrgX1 antag inactive, MrgX1 PAM 11*, MrgX1 ag inactive, MrgX1 allo conf inactive, HEK293 Ca flux inactive, HEK293 Ca counter inactive and HEK293 Ca cntr2 inactive.
`O=C(/C=C/c1ccco1)N/C(=C\c1ccco1)C(=O)NCCc1nc2ccccc2[nH]1` gave RGS4 inh inactive, RGS4 act inactive, Kir21 block -0.21, MrgX1 antag inactive, MrgX1 PAM inactive and MrgX1 ag inactive.
For COc1ccc(CC(=O)Nc2ccccc2Oc2ccccc2)cc1 the results were RGS4 inh inactive, RGS4 act inactive, Kir21 block -3.7, MrgX1 antag inactive, MrgX1 PAM 8.3*, MrgX1 ag inactive, MrgX1 allo conf inactive, HEK293 Ca flux inactive, HEK293 Ca counter inactive and HEK293 Ca cntr2 inactive.
Nc1nonc1-n1nnc(C(=O)N/N=C/c2ccc(Br)cc2)c1-c1ccc2c(c1)OCO2 was read as RGS4 inh inactive, RGS4 act inactive, Kir21 block 0, MrgX1 antag inactive, MrgX1 PAM inactive and MrgX1 ag inactive.
`CCN(C(=O)c1c(N)cnn1C)c1ccccc1` gave RGS4 inh inactive, RGS4 act inactive, Kir21 block 1.4, MrgX1 antag inactive, MrgX1 PAM 10*, MrgX1 ag inactive, MrgX1 allo conf inactive, HEK293 Ca flux inactive, HEK293 Ca counter inactive and HEK293 Ca cntr2 inactive.
O=C(Nc1nnc(-c2ccccc2Cl)o1)c1ccc(S(=O)(=O)N2CCCCCC2)cc1 was read as RGS4 inh inactive, RGS4 act inactive, Kir21 block 3.2, MrgX1 antag inactive, MrgX1 PAM 8.6*, MrgX1 ag inactive, MrgX1 allo conf inactive, HEK293 Ca flux inactive, HEK293 Ca counter inactive and HEK293 Ca cntr2 inactive.
For O=C(Nc1cccc(Cl)c1)c1cc(-c2ccco2)on1 the results were RGS4 inh inactive, RGS4 act inactive, Kir21 block -2.2, MrgX1 antag inactive, MrgX1 PAM 8*, MrgX1 ag inactive, MrgX1 allo conf inactive, HEK293 Ca flux inactive, HEK293 Ca counter inactive and HEK293 Ca cntr2 inactive.
O=C(Oc1c(Cl)cc(Cl)c2cccnc12)c1cccc([N+](=O)[O-])c1 was read as RGS4 inh inactive, RGS4 act inactive, Kir21 block 0.82, MrgX1 antag inactive, MrgX1 PAM inactive and MrgX1 ag inactive.
For Cc1[nH]ncc1-c1nc2ccccc2[nH]1 the results were RGS4 inh inactive, RGS4 act inactive, Kir21 block 1.3, MrgX1 antag inactive, MrgX1 PAM 13*, MrgX1 ag inactive, MrgX1 allo conf inactive, HEK293 Ca flux inactive, HEK293 Ca counter inactive and HEK293 Ca cntr2 inactive.
Screening COc1ccc(S(=O)(=O)N2CCNC(=O)CC2)cc1 returned RGS4 inh inactive, RGS4 act inactive, Kir21 block 0.71, MrgX1 antag inactive, MrgX1 PAM inactive and MrgX1 ag inactive.
Screening CN(CC(=O)NC1CCCCCC1)S(=O)(=O)c1ccc(F)cc1 returned RGS4 inh inactive, RGS4 act inactive, Kir21 block 1.3, MrgX1 antag inactive, MrgX1 PAM inactive and MrgX1 ag inactive.
Screening CC(=O)c1cccc(OCCCOc2cccc3cccnc23)c1 returned RGS4 inh inactive, RGS4 act inactive, Kir21 block -1.2, MrgX1 antag inactive, MrgX1 PAM inactive and MrgX1 ag inactive.
`CC1CCN(C(=O)CSc2ccc(-c3ccc(F)cc3)nn2)CC1` gave RGS4 inh inactive, RGS4 act inactive, Kir21 block 1.3, MrgX1 antag inactive, MrgX1 PAM inactive and MrgX1 ag inactive.
CCN1CCN(c2oc(COc3ccc(Cl)cc3)nc2C#N)CC1 was read as RGS4 inh inactive, RGS4 act inactive, Kir21 block 0.36, MrgX1 antag inactive, MrgX1 PAM inactive and MrgX1 ag inactive.
For Cc1cc(Cl)ccc1NC(=S)NCC(O)c1ccccc1 (centres undefined) the results were RGS4 inh inactive, RGS4 act inactive, Kir21 block -1.7, MrgX1 antag inactive, MrgX1 PAM 22*, MrgX1 ag inactive, MrgX1 allo conf inactive, HEK293 Ca flux inactive, HEK293 Ca counter inactive and HEK293 Ca cntr2 inactive.
